According to ChEMBL document CHEMBL1268987, “Identification of 2-oxo-N-(phenylmethyl)-4-imidazolidinecarboxamide antagonists of the P2X(7) receptor” (Bioorg Med Chem Lett, 2010):
pIC50: −log10 of the molar value. Converted amounts (≈) assume the structure as drawn. Each block holds one compound with its values, some of them ahead of it. The source made the active and inactive calls. The rule behind the calls is not given here.

Key:
P2X purinoceptor 7 [1] = target: T1, P2X purinoceptor 7 (Homo sapiens, UniProt Q99572); assay: Antagonist activity at human recombinant P2X7 receptor expressed in HEK293 cells by ethidium accumulation assay; format: functional, cell-based
T1 sequence (Q99572 whole entry): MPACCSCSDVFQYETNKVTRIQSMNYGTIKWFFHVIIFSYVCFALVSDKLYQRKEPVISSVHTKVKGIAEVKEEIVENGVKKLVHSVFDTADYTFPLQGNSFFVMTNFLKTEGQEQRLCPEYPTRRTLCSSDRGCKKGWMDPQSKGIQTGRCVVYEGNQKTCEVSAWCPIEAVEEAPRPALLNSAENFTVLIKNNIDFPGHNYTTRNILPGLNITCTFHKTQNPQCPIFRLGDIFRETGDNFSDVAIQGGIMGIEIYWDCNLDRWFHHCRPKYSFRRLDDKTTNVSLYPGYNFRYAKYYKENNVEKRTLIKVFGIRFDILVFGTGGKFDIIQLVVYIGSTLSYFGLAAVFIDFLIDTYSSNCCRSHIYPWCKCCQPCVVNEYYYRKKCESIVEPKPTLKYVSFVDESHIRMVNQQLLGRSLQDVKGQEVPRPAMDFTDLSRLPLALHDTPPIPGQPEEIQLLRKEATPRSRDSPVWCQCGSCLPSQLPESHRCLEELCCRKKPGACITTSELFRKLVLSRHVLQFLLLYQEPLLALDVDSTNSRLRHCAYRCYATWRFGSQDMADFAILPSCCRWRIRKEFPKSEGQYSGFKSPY
Outline: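 Ethidium accumulation read-out: ATP activation of the receptor opens a large pore, and uptake of ethidium bromide dye into the cells is measured by fluorescence.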

MDCK = assay: Efflux ratio of permeability from apical to basolateral side over basolateral to apical side in MDCK cells expressing MDR; format: ADME, cell-based, Canis lupus familiaris; settings: dog
[2] = Half life in rat blood at 1 mg/kg, iv; format: ADME, organism-based; set-up: dose 1 mg/kg, route intravenous
Rattus norvegicus [3] = assay: (§1) Clearance in rat blood at 1 mg/kg, iv; format: ADME, organism-based; set-up: dose 1 mg/kg, route intravenous; settings: in vivo
Outline: (§2)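 Rat blood clearance was determined after a single iv infusion at 1 mg/kg.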

[4] = Metabolic stability in rat liver microsomes assessed as intrinsic clearance measured per gram of tissue; format: ADME, Microsome
[5] = Lipophilicity, log D of the compound at pH 7.4; format: physicochemical; settings: buffer
[6] = Clearance in rat at 3 mg/kg, po; format: ADME, organism-based; set-up: dose 3 mg/kg, route oral; settings: in vivo
[7] = Drug level in rat chronic joint pain model blood at 20 mg/kg, po after 1 hr; format: ADME, organism-based; set-up: dose 20 mg/kg, route oral; settings: read-out: Drug uptake
Outline: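 In the rat chronic joint pain model, blood concentrations were measured 1.0 h after a 20 mg/kg oral dose.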

[8] = Half life in rat at 3 mg/kg, po; format: ADME, organism-based; set-up: dose 3 mg/kg, route oral; settings: in vivo
Rattus norvegicus [9] = assay: Reversal of FCA-induced hypersensitivity in rat chronic joint pain model at 20 mg/kg, po after 1 to 6 hrs; format: functional, organism-based; set-up: dose 20 mg/kg
Outline: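 Chronic joint pain model in rat. Hypersensitivity was induced by intra-articular FCA, and oral dosing at 20 mg/kg began 13 days post FCA. Response was assessed at 1, 3 and 6 h post-dose. Celecoxib at 30 mg/kg po served as comparator.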

[10] = Cmax in rat at 3 mg/kg, po; format: ADME, organism-based; set-up: dose 3 mg/kg, route oral; settings: in vivo
P2X purinoceptor 7 [11] = target: T2, P2X purinoceptor 7 (Rattus norvegicus, UniProt Q64663); assay: Antagonist activity at rat recombinant P2X7 receptor; format: functional
T2 sequence (Q64663 whole entry): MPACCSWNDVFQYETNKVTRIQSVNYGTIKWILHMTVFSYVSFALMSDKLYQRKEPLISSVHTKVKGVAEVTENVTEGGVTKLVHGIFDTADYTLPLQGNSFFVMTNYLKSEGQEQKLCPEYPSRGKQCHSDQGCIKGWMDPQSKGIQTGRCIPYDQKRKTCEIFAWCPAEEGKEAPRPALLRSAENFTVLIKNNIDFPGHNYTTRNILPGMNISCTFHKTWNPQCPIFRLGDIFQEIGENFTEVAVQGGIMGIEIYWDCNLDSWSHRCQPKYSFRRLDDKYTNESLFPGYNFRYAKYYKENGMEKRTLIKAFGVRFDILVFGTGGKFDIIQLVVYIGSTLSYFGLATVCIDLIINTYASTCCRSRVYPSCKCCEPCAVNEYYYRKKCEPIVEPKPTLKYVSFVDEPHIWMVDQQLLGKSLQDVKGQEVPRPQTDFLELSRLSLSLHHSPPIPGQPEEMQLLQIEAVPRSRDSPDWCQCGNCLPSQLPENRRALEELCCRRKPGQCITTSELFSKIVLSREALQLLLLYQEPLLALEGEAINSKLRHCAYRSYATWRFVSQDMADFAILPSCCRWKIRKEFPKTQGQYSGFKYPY

[12] = Ratio of drug level in brain to plasma in rat chronic joint pain model at 20 mg/kg, po after 1 hr; format: ADME, organism-based; set-up: dose 20 mg/kg, route oral; settings: brain and plasma, read-out: BBR
[13] = Volume of distribution at steady state in dog at 1 mg/kg, iv and 3 mg/kg, po; format: ADME, organism-based, Canis lupus familiaris; settings: in vivo, read-out: Vdss
Outline: (§3)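 Cross-species pharmacokinetics (rat, dog, monkey), n = 3 per species. Parameters were derived from 1 mg/kg iv or 3 mg/kg po profiles: blood clearance, Vss, half-life and oral bioavailability.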

[14] = Volume of distribution at steady state in rat at 1 mg/kg, iv and 3 mg/kg, po; format: ADME, organism-based; settings: in vivo, read-out: Vdss; outline: as §3
[15] = Half life in rat at 1 mg/kg, iv and 3 mg/kg, po; format: ADME, organism-based; settings: in vivo; outline: as §3
[16] = Oral bioavailability in dog at 1 mg/kg, iv and 3 mg/kg, po; format: ADME, organism-based, Canis lupus familiaris; settings: in vivo; outline: as §3
[17] = Half life in monkey at 1 mg/kg, iv and 3 mg/kg, po; format: ADME, organism-based, Macaca mulatta; settings: rhesus monkey, in vivo; outline: as §3
[18] = Clearance in dog blood at 1 mg/kg, iv and 3 mg/kg, po; format: ADME, organism-based, Canis lupus familiaris; outline: as §3
[19] = Volume of distribution at steady state in monkey at 1 mg/kg, iv and 3 mg/kg, po; format: ADME, organism-based, Macaca mulatta; settings: rhesus monkey, in vivo, read-out: Vdss; outline: as §3
[20] = Half life in dog at 1 mg/kg, iv and 3 mg/kg, po; format: ADME, organism-based, Canis lupus familiaris; settings: in vivo; outline: as §3
[21] = Oral bioavailability in monkey at 1 mg/kg, iv and 3 mg/kg, po; format: ADME, organism-based, Macaca mulatta; settings: rhesus monkey, in vivo; outline: as §3
[22] = Clearance in monkey blood at 1 mg/kg, iv and 3 mg/kg, po; format: ADME, organism-based, Macaca mulatta; settings: rhesus monkey; outline: as §3
[23] = Clearance in rat blood at 1 mg/kg, iv and 3 mg/kg, po; format: ADME, organism-based; outline: as §3
[24] = as §1; format: ADME, organism-based; set-up: dose 1 mg/kg, route intravenous; settings: blood; outline: as §2
[25] = Protein binding in rat plasma; format: ADME, cell-free; settings: read-out: PPB (converted)
[26] = Oral bioavailability in rat at 1 mg/kg, iv and 3 mg/kg, po; format: ADME, organism-based; settings: in vivo; outline: as §3
[27] = Solubility of the compound in FeSSIF; format: physicochemical

- pIC50 (P2X purinoceptor 7 [1]): 8.40
Structure (SMILES): CN1C(=O)COC[C@H]1C(=O)NCc1cccc(C(F)(F)F)c1Cl

- Ratio (MDCK): 3.2
- pIC50 (P2X purinoceptor 7 [1]): 7.50
Structure (SMILES): CN1CCC(N2C[C@@H](C(=O)NCc3cccc(C(F)(F)F)c3Cl)N(C)C2=O)CC1

- Ratio (MDCK): 5.3
- pIC50 (P2X purinoceptor 7 [1]): 8.40
Structure (SMILES): CN1C(=O)N(c2nccn2C)C[C@H]1C(=O)NCc1cccc(C(F)(F)F)c1Cl

- pIC50 (P2X purinoceptor 7 [1]): 8.40
Structure (SMILES): CN1C(=O)C(F)(F)C[C@H]1C(=O)NCc1cccc(C(F)(F)F)c1Cl

- pIC50 (P2X purinoceptor 7 [1]): 7.80
Structure (SMILES): CN1C(=O)OC[C@H]1C(=O)NCc1cccc(C(F)(F)F)c1Cl

- Ratio (MDCK): 1.9
- pIC50 (P2X purinoceptor 7 [1]): 8.00
Structure (SMILES): Cc1cc(N2C[C@@H](C(=O)NCc3cccc(C(F)(F)F)c3Cl)N(C)C2=O)ccn1

- Ratio (MDCK): 4.4
- pIC50 (P2X purinoceptor 7 [1]): 8.30
Structure (SMILES): Cc1ncccc1N1C[C@@H](C(=O)NCc2cccc(C(F)(F)F)c2Cl)N(C)C1=O

- pIC50 (P2X purinoceptor 7 [1]): 8.60
Structure (SMILES): CN1C(=O)N(c2cn(C)cn2)C[C@H]1C(=O)NCc1cccc(C(F)(F)F)c1Cl

- half-life [2]: 0.6 h
- clearance (Rattus norvegicus [3]): 30 mL/min/kg
- CLint scaled [4]: < 0.5 mL/min/g
- pIC50 (P2X purinoceptor 7 [1]): 8.70
Structure (SMILES): CN1C[C@@H](C(=O)NCc2ccc(Cl)cc2Cl)N(C)C1=O

- pIC50 (P2X purinoceptor 7 [1]): 7.10
Structure (SMILES): Cc1cccc(N2C[C@@H](C(=O)NCc3cccc(C(F)(F)F)c3Cl)N(C)C2=O)n1

- pIC50 (P2X purinoceptor 7 [1]): 7.60
Structure (SMILES): CN1C(=O)C(C)(C)C[C@H]1C(=O)NCc1cccc(C(F)(F)F)c1Cl

- logD [5]: 2.2
- Ratio (MDCK): 4.9
- CL/F [6]: 17 mL/min/kg
- concentration at 1 h [7]: 16.8 µM
- half-life [8]: 2.3 h
- Cmax [10]: 1070 ng/mL
- pIC50 (P2X purinoceptor 7 [1]): 8.00
- pIC50 (P2X purinoceptor 7 [11]): 7.20
- Kp at 1 h [12]: < 0.1
Structure (SMILES): Cc1ncccc1N1C[C@@H](C(=O)NCc2ccc(Cl)cc2Cl)N(C)C1=O
- Activity (Rattus norvegicus [9]): inactive

- Ratio (MDCK): 11.9
- pIC50 (P2X purinoceptor 7 [1]): 7.60
Structure (SMILES): CN1C(=O)N(CCN2CCOCC2)C[C@H]1C(=O)NCc1cccc(C(F)(F)F)c1Cl

- Vd [13]: 0.9 L/kg
- Vd [14]: 1 L/kg
- half-life [15]: 1.5 h
- bioavailability [16]: 69%
- half-life [17]: 0.9 h
- clearance [18]: 14 mL/min/kg
- Vd [19]: 1.1 L/kg
- half-life [20]: 0.7 h
- bioavailability [21]: 57%
- clearance [22]: 17 mL/min/kg
- pIC50 (P2X purinoceptor 7 [11]): 6.60
- clearance [23]: 9 mL/min/kg
Structure (SMILES): CN1C(=O)CC[C@H]1C(=O)NCc1cccc(C(F)(F)F)c1Cl [GSK1482160]

- Ratio (MDCK): 2.1
- pIC50 (P2X purinoceptor 7 [1]): 8.40
Structure (SMILES): CN1C(=O)NC[C@H]1C(=O)NCc1cccc(C(F)(F)F)c1Cl

- pIC50 (P2X purinoceptor 7 [1]): 7.60
Structure (SMILES): CN1C(=O)NC[C@H]1C(=O)NCc1cccc(Cl)c1Cl

- half-life [2]: 0.4 h
- clearance [24]: 49 mL/min/kg
- pIC50 (P2X purinoceptor 7 [1]): 8.00
Structure (SMILES): CN1C[C@@H](C(=O)NCc2cccc(Cl)c2Cl)N(C)C1=O

- Vd [13]: 0.8 L/kg
- Vd [14]: 1.3 L/kg
- half-life [15]: 2.8 h
- half-life [2]: 2.8 h
- bioavailability [16]: 100%
- fraction unbound [25]: 0.35
- half-life [17]: 2.9 h
- concentration at 1 h [7]: 56.4 µM
- clearance [18]: 2 mL/min/kg
- bioavailability [26]: 100%
- clearance [24]: 6 mL/min/kg
- Vd [19]: 1.2 L/kg
- half-life [20]: 5.7 h
- bioavailability [21]: 99%
- clearance [22]: 7 mL/min/kg
- pIC50 (P2X purinoceptor 7 [1]): 8.00
- Kp at 1 h [12]: 0.3
- clearance [23]: 6 mL/min/kg
- solubility [27]: 780 µg/mL (≈ 2580 µM)
Structure (SMILES): CN1C(=O)NC[C@H]1C(=O)NCc1ccc(Cl)cc1Cl
- Activity (Rattus norvegicus [9]): Active
